MsrA inh = inhibits bovine methionine sulfoxide reductase A. purified bovine MsrA, absorbance read-out. inhibition, % at 15.5 µM. 360,000 compounds, 0.75% hits. AID 651718; in the data active means inhibition above about 4.5%;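 further: 0% = vehicle wells with enzyme and 100% = reference inhibitor wells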
proCasp7 act = counter-screen for procaspase-3 activators: activators of human procaspase-7 | P55210 | recombinant procaspase-7, Ac-DEVD-pNA absorbance 405 nm; D23A/D198A/D206A triple mutant, cannot self-cleave; scale: DMSO 0, 5 µM enzyme 100 | activation, % at 8.5 µM | 330,000 compounds, 0.093% hits | AID 463210;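 active means percent activation above the screen-wide mean plus 3 SD, cut at about 25% in these data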
Target sequence (P55210 whole entry D23A/D198A/D206A): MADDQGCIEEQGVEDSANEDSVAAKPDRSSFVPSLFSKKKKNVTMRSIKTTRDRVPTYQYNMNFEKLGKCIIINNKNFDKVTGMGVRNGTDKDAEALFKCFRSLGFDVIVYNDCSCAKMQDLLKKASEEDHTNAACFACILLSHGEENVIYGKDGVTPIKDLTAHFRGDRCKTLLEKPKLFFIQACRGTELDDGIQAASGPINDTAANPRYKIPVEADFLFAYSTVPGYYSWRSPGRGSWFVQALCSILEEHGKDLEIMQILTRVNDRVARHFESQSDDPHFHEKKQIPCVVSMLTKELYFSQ
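Assay system: Uncleavable procaspase-7 mutant enzyme; Input: 2 µM procaspase-7 mutant as dispensed; Also added: DEVD-pNA substrate; Medium: Zinc-free HEPES pH 7.4 with 300 mM NaCl, 0.01% Triton X-100; Timing: 1 h compound preincubation, 2 h substrate cleavage, 25 °C; Measured by: Epi-absorbance of released pNA at 405 nm, two timepoints.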
MsrA act = activators of bovine methionine sulfoxide reductase A; 360,000 compounds, 0.3% hits; AID 602163; purified bovine MsrA, absorbance read-out; activation, % at 10.6 µM; in the data active means activation above about 7.5%;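 further: 0% = vehicle and 100% = reference activator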
proCasp3 act = procaspase-3 (human) activation | recombinant procaspase-3 D3A, Ac-DEVD-pNA absorbance 405 nm | activation, % at 8.5 µM | 330,000 compounds, 0.11% hits | AID 463141;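 active means activation above the mean of all tested compounds plus 3 SD, cut at about 21% in these data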;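 further: 0% = DMSO alone and 100% = DMSO wells spiked with extra 5 µM PC-3 D3A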
Target sequence (P42574 whole entry D9A/D28A/D175A): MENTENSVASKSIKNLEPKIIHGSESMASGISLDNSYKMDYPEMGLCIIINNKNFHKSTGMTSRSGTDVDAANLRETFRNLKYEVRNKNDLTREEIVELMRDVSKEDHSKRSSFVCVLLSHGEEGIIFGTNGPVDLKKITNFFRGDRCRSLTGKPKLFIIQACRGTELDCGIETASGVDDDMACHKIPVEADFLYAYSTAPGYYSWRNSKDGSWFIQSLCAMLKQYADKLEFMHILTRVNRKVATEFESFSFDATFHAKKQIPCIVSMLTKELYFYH
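Assay system: Procaspase-3 D3A mutant, all three cleavage aspartates alanine. Buffer or medium: Zinc-free HEPES saline buffer with Triton X-100. Times: 1 h compound preincubation, 2 h substrate hydrolysis at 25 °C. Measured by: 405 nm absorbance of p-nitroaniline, reads at 0 and 120 min. Read-out basis: percent activation relative to control range. Replicates: singlicate.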
A1 inh = inhibitors of the anti-apoptotic protein A1, read as caspase activation | caspase activation, % (no concentration beside the values) | MEF A1-2A-BIM cells, Caspase-Glo 3/7 luminescence, 3 h; percent of clofoctol response, vehicle zero | 330,000 compounds, 0.066% hits;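 active means over half of replicate activation scores above 10%, or exactly half above 10 with the replicate mean above 10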
MsrA act confirm = bovine methionine sulfoxide reductase A activation confirmed; activation, % at 10.6 µM; AID 602270; 1,000 compounds, 12% hits; purified bovine MsrA, absorbance read-out; shares compounds with MsrA act; in the data active means activation above about 4%;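 further: enzyme coupled to thioredoxin and thioredoxin reductase with NADPH; 0% = vehicle wells and 100% = reference activator wells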
An asterisk follows results filed as active; . = not tested or not shown. In the library only some 1.2% were active in any assay of this set; here they are far more common.

SMILES	MsrA inh	proCasp7 act	MsrA act	proCasp3 act	A1 inh	MsrA act confirm
N#C/C(=C\c1ccc(OCC(N)=O)cc1)C(=O)NC1CC1	3	7	13*	2	1	-1
CCN(CC(=O)NCc1ccc(Cl)cc1)C(=O)c1ccc(C#N)cc1	-1	-13	16*	-2	0	-1
C=CCn1c(SCCN2CCCC2)nc2c([nH]c3ccccc32)c1=O	1	8	8.4*	9	-2	-1
S=C(NCCCN1CCOCC1)Nc1ccc(Cl)c(Cl)c1	-1	3	14*	1	1	-3
C#CCC1c2ccccc2CCN1CC=C (configuration not stated)	-1	.	.	.	.	.
CSc1ccc(S(=O)(=O)Nc2ccc3c4c(cccc24)CC3)cc1	0	9	11*	0	0	0
C[C@H](O)[C@@H]1C(=O)N2CCc3c([nH]c4c(-c5ccc6c(c5)OCO6)cccc34)[C@@H]2C[C@@H]1N(C)C(=O)NC1CCCCC1	1	.	.	.	.	.
Cc1ccc(S(=O)(=O)NC2=C(N3CCN(Cc4ccccc4)CC3)C(=O)c3ccccc3C2=O)cc1	-1	0	7.8*	-6	0	-1
CCCCC(=O)NNC(=S)NC(=O)c1ccc(C)cc1	1	-19	3	-8	0	.
C[C@@H]1COc2cccc(NCCO)c2S(=O)(=O)N1	0	.	.	.	.	.
CN(C)CCCNC(=O)c1ccc(-c2nc(-c3ccc(Cl)cc3)cs2)cc1	1	11	8.3*	5	2	-2
COc1ccc(/C=C2\Oc3cc(OCC(=O)N4CCC[C@H]4C(=O)O)ccc3C2=O)c(OC)c1	.	8	-3	3	0	.
O=C(O)c1cc([N+](=O)[O-])c(Sc2nc3ccccc3[nH]2)c([N+](=O)[O-])c1	0	-11	-3	-8	0	.
CC(C)Oc1ccc(/C=C(\C#N)C(=O)NC2CC2)cc1	2	3	-2	-1	0	.
COc1ccc(CNC(=O)c2c(N)[nH]c(C(=O)c3ccccc3)c2-c2ccc3ccccc3c2)cc1OC	0	.	.	.	.	.
Cc1ccc(C(=O)Nc2nccc(C)n2)cc1	-1	2	8.7*	6	-2	-1
CCOc1cc(N2CCOCC2)c(OCC)cc1NC(=O)Cn1nc(C)c([N+](=O)[O-])c1C	1	3	-3	14	1	.
Cc1cccc(C(=O)N2CCCC(N3CCN(c4cccc(Cl)c4)CC3)C2)n1 (configuration not stated)	0	4	17*	6	-1	-3
Cc1cccc(NCc2ccccc2O)c1C	0	5	15*	0	0	-1
CN(C)CCCNC(=O)c1ccccn1	1	4	-8	0	0	.
O=C(COC(=O)COc1ccc(Cl)cc1)Nc1ccc(F)c([N+](=O)[O-])c1	-1	2	-4	-2	1	.
CCNC(=O)N(C)[C@H]1C[C@H]2c3[nH]c4c(-c5ccc6c(c5)OCO6)cccc4c3CCN2C(=O)[C@H]1[C@H](C)O	1	.	.	.	.	.
CS(=O)(=O)c1cc([N+](=O)[O-])c(Sc2nc3ccccc3[nH]2)c([N+](=O)[O-])c1	-1	-30	8.0*	-19	0	10*
O=C1C(Nc2ccc(O)cc2)=C/C(=N/S(=O)(=O)c2cccs2)c2ccccc21	49*	.	9.9*	.	.	7.9*
Cc1ccc(SCC(=O)OCC(=O)NC2(C#N)CCCCC2)cc1	0	.	-3	.	1	.
SMILES	MsrA inh	proCasp7 act	MsrA act	proCasp3 act	A1 inh	MsrA act confirm
CC(=C/c1ccccc1)/C=N/NC(=O)c1cccs1	4	5	16*	4	-7	1
C#CC(C)(O)C1CC(CC(=O)O)C1(C)C (configuration not stated)	.	.	10*	.	.	-2
CCOC(=O)C1(C)CCN1C(=O)COc1ccc(C(C)(C)C)cc1 (configuration not stated)	0	.	8.2*	.	.	0
Oc1cccc2oc(=S)[nH]c12	1	.	12*	.	.	-1
O=[N+]([O-])c1ccc(C=Nc2cccc3ccccc23)s1	.	-1	8.1*	-1	-1	6.5*
CCN(CC(=O)NCc1ccc(F)cc1)C(=O)c1ccc(Cl)cc1	1	4	-1	-6	0	.
O=C(Nc1ccccc1C(F)(F)F)C1CCN(C(=O)Cc2ccccc2)CC1	0	-7	-3	5	1	.
CCOC(=O)CC(NC(=O)c1cccc2c1C(=O)N(Cc1cccnc1)C2)c1ccc(OCC)c(OC)c1 (configuration not stated)	-1	-18	8.6*	-6	0	3
O=C(Nc1c2c(nn1-c1ccc([N+](=O)[O-])cc1)CS(=O)(=O)C2)c1cccs1	1	11	-3	-1	0	.
CC1=C(C(=O)N(C)C)CC(CC(=O)NCCN2CCOCC2)C(=O)N1Cc1ccc(F)cc1 (configuration not stated)	0	.	-2	.	.	.
COc1ccc(-c2cc(-c3ccccc3)nc(N3CCCC3)n2)cc1OC	0	27*	8.0*	10	0	-1
Cn1c(=O)c2cc(NC(=O)CCc3ccccc3)ccc2n1-c1ccccc1F	0	.	-1	.	.	.
CCOCCC(=O)Nc1ccc2c(c1)c(=O)n(C)n2-c1ccccc1F	0	.	10*	.	.	0
CCN(CC(=O)NC1CC1)S(=O)(=O)c1ccc(OC)cc1	-1	-2	-3	8	1	.
Cc1cc(C)c(S(=O)(=O)/N=C2\C=C(NS(=O)(=O)c3ccccc3)C(=O)c3ccccc32)c(C)c1	0	2	1	5	0	.
O=C(CCCc1ccccc1)NCCC1=CCCCC1	1	-5	8.5*	-2	1	-2
CC(C)c1nc(NCC2CCCO2)c(C#N)c2c1COC(C)(C)C2 (configuration not stated)	1	10	10.0*	-9	0	0
COc1ccc(N2CCN(C(c3nnnn3C3CCCC3)C(C)C)CC2)cc1 (configuration not stated)	0	1	8.9*	0	0	0
O=C(OCc1ccccc1)N1CCC2CC1c1cc(Cl)ccc12 (configuration not stated)	-1	.	-1	.	.	.
Nc1nc2c(ncn2[C@@H]2O[C@H](C(=O)N[C@H](Cc3ccccc3)C(=O)NC3CCCCC3)[C@@H](O)[C@H]2O)c(=O)[nH]1	1	.	.	.	.	.
O=C(N/N=C/C(Br)=C\c1ccccc1)c1cccs1	2	-1	-3	-4	-3	.
Cc1ccccc1Nc1nc(N)nc(COC(=O)[C@@H](NC(=O)c2ccccc2Cl)C(C)C)n1	-2	3	8.1*	2	-1	0
Cc1ccc(NC(=O)COC(=O)COc2ccc(Cl)cc2)c([N+](=O)[O-])c1	0	1	16*	-1	-1	-1
